mHtt clearance – compounds clearing mutant huntingtin protein; HeLa Exon1htt(103Q)mCFP, aggregate imaging; zero = plate's median compound well; inhibition, % at 1.5 µM; actives 0.42% (n = 47,000);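 active = inhibition of aggregate fluorescence above about 70%, also judged a hit by eye on the cell image, limit read from the data, passing the limit was not always enough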;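 note: cells exposed to compound for three days before fixation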
D1 allo mod – D1 dopamine receptor (human) allosteric modulation. P21728. HEK293 D1, CRE-luciferase, dopamine EC30 potentiation; actives deviate in either direction. B-score at 10 µM. actives 5.9% (n = 58,000);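 active = luminescence count or its row- and column-corrected plate score outside the 99.7% band of the plate's sample wells, on either side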
Target sequence (P21728 whole entry, looked up): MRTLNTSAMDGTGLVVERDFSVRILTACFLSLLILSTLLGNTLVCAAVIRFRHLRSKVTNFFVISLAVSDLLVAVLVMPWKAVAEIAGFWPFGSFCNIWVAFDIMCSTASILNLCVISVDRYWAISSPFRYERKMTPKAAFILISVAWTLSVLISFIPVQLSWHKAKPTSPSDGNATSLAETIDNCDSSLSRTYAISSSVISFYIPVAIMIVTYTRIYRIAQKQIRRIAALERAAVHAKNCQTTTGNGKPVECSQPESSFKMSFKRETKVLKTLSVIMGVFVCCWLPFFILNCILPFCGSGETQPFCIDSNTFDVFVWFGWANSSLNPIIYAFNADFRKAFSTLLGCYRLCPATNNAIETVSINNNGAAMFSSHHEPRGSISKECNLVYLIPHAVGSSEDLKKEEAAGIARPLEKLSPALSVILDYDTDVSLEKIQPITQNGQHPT
Jurkat tox 60K – reduces viability or proliferation of Jurkat cells | Jurkat E6.1 viability, ATP luminescence, 48 h | inhibition, % at 4 µM | actives 1.2% (n = 56,000) | AID 463;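 active = inhibition above the mean inhibition of all tested compounds plus 3 SD, cut at about 28% in these data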
M1 antagonist – M1 muscarinic receptor (rat) antagonism; CHO-M1 cells, Fluo-4 calcium, ACh EC80 antagonist mode; hits give low values; B-score at 10 µM; actives 3.4% (n = 64,000); AID 628;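 active = calcium fluorescence response, raw or row-and-column corrected B-score, differing from the plate sample mean either way at a set confidence level, mostly lower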
HEK293 NFkB inh – lowers PMA/ionomycin-induced NF-kB signal in HEK293 cells | HEK-293 NF-kB luciferase reporter, luminescence | inhibition, % at 3 µM | actives 0.21% (n = 62,000) | AID 465;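 active = inhibition above the mean of all tested compounds plus 3 SD, cut at about 40% in these data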;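 note: 0% = stimulated DMSO wells and 100% = 10 µM reference inhibitor 5653914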
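Material: HEK-293 cells with stable firefly luciferase reporter driven by four HIV NF-kB elements / Also added: PMA plus ionomycin mix as NF-kB-activating stimulus / Compound dosing: 3 µM once, 0.30% DMSO / Times: 1 h pretreatment, 16 h stimulation, 37 °C / Signal: luminescence / Evaluation: per-plate % inhibition versus controls / Benchmarks: DMSO and 10 µM reference inhibitor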
M1 agonist – agonists of M1 muscarinic receptor; actives 3% (n = 64,000); AID 626; CHO-M1 cells, Fluo-4 calcium fluorescence, agonist mode; hits give high values; B-score at 10 µM;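 active = fluorescence rise, raw or as B-score row- and column-corrected plate score, outside the 99.7% band of its plate's samples, either direction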
M1 antag conf – confirmation of rat M1 muscarinic receptor antagonists. shares compounds with M1 antagonist. CHO-M1 cells, Fluo-4 calcium, ACh EC80 antagonism; hits give low values. calcium response (max-min fluorescence) at 10 µM. actives 43% (n = 1,700);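 active = calcium response below the same-plate mean of wells given acetylcholine alone at its 80%-effect dose, minus 3 SD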;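 note: raw fluorescence intensity difference in arbitrary instrument units and not normalized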
mGluR4 antag – mGluR4 (human) activity, M1 antagonist secondary assay | CHO-mGluR4 calcium flux, Fluo-4 fluorescence, glutamate EC80; hits give low values | shares compounds with M1 antagonist | fluorescence response (max-min) at 10 µM | actives 0.9% (n = 1,700);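 active = fluorescence response below the plate's average for near-maximal glutamate wells, less 3 SD of those wells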;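 note: raw unnormalized fluorescence span taken in the window right after glutamate addition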
Starred values were filed as active, the others as inactive; ? = inconclusive; . = no result given. Most compounds without a hit are left out; they make up all but 9.5% or so of the library.

SMILES | mHtt clearance | D1 allo mod | Jurkat tox 60K | M1 antagonist | HEK293 NFkB inh | M1 agonist | M1 antag conf | mGluR4 antag
O=C(NCCN1CCOCC1)c1cc2sccc2n1Cc1ccc(Cl)cc1 | . | . | -1 | -4.5* | 12 | -0.26 | 349* | 239
O=C(CN(CCc1ccccc1)C(=O)Cn1nnc(-c2cccs2)n1)NCc1ccco1 | -4 | . | 7 | 0.19 | 9 | -0.014 | . | .
COc1ccc2c(c1)Sc1ccccc1N2CCN(C)C | . | -1.7 | 0 | -8.6* | 19 | 0.44 | 114* | 247
CCc1nc(SCC(=O)N2CCN(c3ccccc3)CC2)c2c(=O)n(C)c(=O)n(C)c2n1 | . | -0.085 | -10 | -1.3 | 4 | 0.82 | . | .
CCN1CCN(Cc2ccc(NC(=O)CC3Oc4ccc(C)cc4NC3=O)cc2)CC1 (stereo unspecified) | ? | -0.79 | -2 | -3.9* | 22 | -0.37 | 335* | 221
CCOC(=O)N1CCC(N2Cc3cccc(C(=O)NCc4ccc(C)cc4)c3C2=O)CC1 | 23 | 0.86 | 0 | 0.36 | -6 | 0.47 | . | .
Cc1ccc(-n2c(SCC3CCCCO3)nnc2-c2ccco2)cc1 (stereo unspecified) | . | 1.5 | 2 | 0.35 | 21 | 0.73 | . | .
CN1CCN(C2=CC(=O)OC23CCCCC3)CC1 | 10 | . | . | . | . | . | . | .
CCN(CC)C(=O)CN(C#N)c1nc(NC(C)C)nc(NC(C)C)n1 | . | . | . | -0.005 | . | 0.32 | . | .
COc1ccc(CN2CCn3ncc(C(=O)Nc4cc(C)cc(C)c4)c3C2=O)cc1 | -15 | . | . | . | . | . | . | .
COc1ccc(CNC(=O)NCc2ccc(OC)c(OC)c2)cc1OC | . | . | 5 | -2.4* | 11 | -1.4 | 524 | 206
CSc1ccc(C(C(C(=O)c2cccs2)N2CCOCC2)N2CCOCC2)cc1 (stereo unspecified) | . | . | 1 | -3.4* | -1 | 0.64 | 537 | 170
c1cc(CNc2ccc3c(c2)OCO3)ccn1 | 11 | 0.38 | 0 | 0.37 | 10 | -2.3 | . | .
O=C(NCCN1CCCCC1)Nc1ccc(F)c(Cl)c1 | . | -1.1 | -1 | -2.8* | 8 | 0.23 | 569 | 216
COc1ccccc1-c1c(C)nn2c(NCCN3CCCC3)cc(C)nc12 | . | -1.3 | -7 | -1.9* | -8 | 0.062 | 460 | 215
O=C(NC1CCCCCCC1)c1ccccc1O | . | 0.12 | 4 | -2.2* | -18 | -0.22 | 607 | 268
CCCNS(=O)(=O)c1ccc(CCC(=O)N2CCC(C)CC2)cc1 | . | 1.3 | . | -2* | 6 | 0.04 | 643 | 253
CN1CCc2c(c3c(n2C)CCN(C)[C@@H]3c2cccnc2)[C@H]1c1cccnc1 | . | . | . | -3.1* | . | 0.45 | 624 | 225
COc1ccc(N(CC(=O)O)S(=O)(=O)c2ccc(OC)c(OC)c2)cc1 | 1 | -1.2 | . | -0.79 | . | 0.35 | . | .
CN(C)CC(=O)c1ccc(-c2ccccc2)cc1 | . | -0.1 | 5 | -0.16 | 19 | 0.066 | . | .
NC(=O)NCC12CC3CC(CC(C3)C1)C2 | -27 | -0.18 | 0 | -2.9* | 11 | 0.55 | 668 | 248
CCN1CCN(Cc2ccc(NC(=O)Nc3ccccc3Cl)cc2)CC1 | . | -3.3* | -2 | -3* | -22 | 0.091 | 526 | 225
O=C(NC1CCCCC1)n1c(=O)oc2ccccc21 | . | 0.098 | 6 | -15* | 5 | -0.15 | 703 | 207
O=C(NC1=NCCS1)C12CC3CC(C1)CC(C(=O)NC1=NCCS1)(C3)C2 | -52 | -1.2 | 0 | -0.7 | -3 | 0.73 | . | .
O=C(OCCN1CCCCC1)c1ccccc1Cl | 4 | -1.7 | 0 | -2.6* | 3 | -0.096 | 543 | 230
SMILES | mHtt clearance | D1 allo mod | Jurkat tox 60K | M1 antagonist | HEK293 NFkB inh | M1 agonist | M1 antag conf | mGluR4 antag
CCc1ccccc1NC1c2ccccc2C(=O)N1Cc1ccco1 (stereo unspecified) | . | -0.0099 | 1 | -2.2* | 18 | 2.2 | 458 | 199
Cc1c(Nc2cc(N3CCCCCC3)c3nonc3c2[N+](=O)[O-])c(=O)n(-c2ccccc2)n1C | -2 | . | . | . | . | . | . | .
CCOCCCn1c(=N)c(C(=O)NCc2ccc3c(c2)OCO3)cc2c(=O)n3cccc(C)c3nc21 | -132 | 0.65 | 4 | -10* | 11 | 0.41 | 91* | 202
Cc1ccc(Cn2nnc3c(=O)n(Cc4cccc(C)c4)cnc32)cc1 | 5 | 0.92 | 2 | -3.4* | -3 | -1.2 | 481* | 205
Cc1nc2ccccc2c2nc(N)nn12 | -3 | . | . | . | . | . | . | .
COC(=O)c1cc(Br)c(=O)n(CCc2ccc(F)cc2)c1 | . | -0.28 | . | -4* | . | -0.22 | 513 | 207
COc1ccc2c(c1)OC13CCN(C)CC1C2C(C(=O)c1ccc(F)cc1)C(=O)N3 (stereo unspecified) | . | -1.7 | -1 | 0.02 | 13 | -0.068 | . | .
CCC(NC(=O)NCc1cccnc1)(C(F)(F)F)C(F)(F)F | 26 | -0.21 | 8 | 0.89 | 6 | -0.73 | . | .
Cc1cccc(CSc2nnc(NC(=O)c3ccco3)s2)c1 | 15 | . | . | . | . | . | . | .
Cc1cccc(N2CCN(S(=O)(=O)c3ccc4c(c3)CCN4C(=O)CCC(=O)O)CC2C)c1 (stereo unspecified) | 12 | . | . | . | . | . | . | .
COc1cc(NC(=O)c2ccc3c(c2)OCO3)ccc1NC(=O)c1ccco1 | 19 | . | . | . | . | . | . | .
Cc1ccc(N2CC(c3nc4ccccc4n3C)CC2=O)cc1C (stereo unspecified) | . | -0.26 | -1 | -4.1* | 6 | 0.11 | 447* | 234
CC1CCOC2(O1)C(=O)N(CN1CCN(c3ccccc3F)CC1)c1ccccc12 (stereo unspecified) | . | -0.23 | 1 | 0.21 | 12 | 0.053 | . | .
COc1ccc2nc(NC(=O)CSc3nnc(-c4ccoc4C)n3C)sc2c1 | . | 0.33 | -2 | -11* | -7 | -0.31 | 492 | 185
Cc1cccc(-c2nnc(SCc3nc4ccccc4[nH]3)n2Cc2ccco2)c1 | . | 0.71 | 8 | -0.9 | 13 | 0.72 | . | .
CSC1=NCCN1C(=O)c1c(F)cccc1F | -56 | 2 | -2 | -3.1* | 9 | 0.55 | 641 | 250
COc1ccc(CN2CCN(c3ccccn3)CC2)cc1OCc1ccccc1 | . | -1.8 | 9 | -2.7* | 13 | 2.2 | 573* | 171
CC(C)C(OC(=O)c1cccs1)C(=O)NCc1cccs1 (stereo unspecified) | . | 0.43 | -4 | -0.05 | 9 | -0.41 | . | .
CCC(=O)N1CCCc2cc(S(=O)(=O)N3CCN(c4ccccn4)CC3)ccc21 | . | 0.007 | 2 | 0.3 | 7 | -0.073 | . | .
O=S(=O)(c1cc(Cl)ccc1Cl)n1nnc2ccccc21 | . | -0.58 | 2 | -0.24 | 8 | 0.18 | . | .
N#Cc1cc2c(=O)n3ccccc3nc2n(CC2CCCO2)c1=N (stereo unspecified) | -23 | . | . | . | . | . | . | .

Source: PubChem BioAssay (several laboratories)
